ERa SRC1 inh – blocks coactivator binding to human estrogen receptor alpha; P03372; TR-FRET ER-alpha LBD / SRC-1 peptide, estradiol-bound; inhibition, % at 25.6 µM; 1.7% of 86,000 active; in the data active means inhibition above about 50%
ERa coact pot – enhances coactivator binding to human estrogen receptor alpha | P03372 | 1.3% of 86,000 active | coactivator binding (% of control), % at 25.6 µM | AID 639 | TR-FRET ERalpha-LBD/SRC-Cy5 coactivator binding, 2 h; 100 = basal binding, no effect; in the data active means activity above about 200%;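 further: binding measured in presence of low estradiol as agonist stimulus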
HIV Rev-RRE inh – inhibitors of HIV-1 Rev-RRE RNA interaction; P05866; Rev peptide-RRE RNA binding, FRET; inhibition, % at 8 µM; 0.79% of 97,000 active; AID 704;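 active means inhibition above the screen-wide mean plus 3 SD, cut at about 35% in these data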
Target sequence (P05866 whole entry, looked up): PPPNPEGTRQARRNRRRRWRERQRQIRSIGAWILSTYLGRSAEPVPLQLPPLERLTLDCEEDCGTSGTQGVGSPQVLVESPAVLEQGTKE
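Assay system: Rev peptide and RRE RNA, both fluorescently labelled; times: 5 min preincubation and 15 min binding, 25 °C; detection: FRET, ex 480 nm, em 540 and 671 nm; read-out basis: % inhibition from 671/540 nm acceptor-to-donor ratio, scaled between controls; benchmarks: DMSO low control, neomycin B high control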
Smad3 FoxH1 inh – Smad3 (human) transcription factor binding inhibition; P84022; TR-FRET Smad3/Dy647-FoxH1 peptide binding, europium anti-His; inhibition, % at 25 µM; 0.29% of 88,000 active;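 active means compounds that reduce the energy-transfer binding signal between the protein and its labelled peptide by more than half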
FAK blocker – blocks human focal adhesion kinase activity. inhibition, %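 (tested at 7 µM)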. 0.84% of 97,000 active. AID 727. Q05397. biochemical FAK kinase activity assay; in the data active means inhibition above about 19%
ERb coact inh – blocks coactivator binding to human estrogen receptor beta; 1.3% of 86,000 active; inhibition, % at 25.6 µM; TR-FRET ER-beta LBD / SRC1-Cy5 peptide binding; receptor agonist-loaded with 1 µM estradiol; Q92731; AID 633;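 active means compounds whose percent inhibition of the receptor-coactivator binding signal exceeds about 50% in the single-dose screen, limit read from the data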
Target sequence (Q92731 whole entry, looked up, the tested form may be a part): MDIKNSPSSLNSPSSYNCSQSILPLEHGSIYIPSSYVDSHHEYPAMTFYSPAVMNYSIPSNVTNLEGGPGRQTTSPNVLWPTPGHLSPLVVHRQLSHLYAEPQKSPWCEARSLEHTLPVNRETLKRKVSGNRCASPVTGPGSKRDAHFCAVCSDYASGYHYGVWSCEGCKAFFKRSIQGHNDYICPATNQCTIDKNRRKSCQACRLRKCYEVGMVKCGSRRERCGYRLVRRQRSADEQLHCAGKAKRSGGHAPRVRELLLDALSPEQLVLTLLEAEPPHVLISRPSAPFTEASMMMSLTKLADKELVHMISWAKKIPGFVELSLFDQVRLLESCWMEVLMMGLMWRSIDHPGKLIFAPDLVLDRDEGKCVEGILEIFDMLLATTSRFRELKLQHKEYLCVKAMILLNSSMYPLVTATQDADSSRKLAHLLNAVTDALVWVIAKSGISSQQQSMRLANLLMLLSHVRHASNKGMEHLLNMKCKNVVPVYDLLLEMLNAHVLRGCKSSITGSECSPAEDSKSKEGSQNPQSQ
Of the large screens only hits and unclear results are named; the others gave an inactive call; [ ] = dose if it differs, or a comment. An excerpt weighted towards active compounds, which were near 4% of everything screened.

COc1cccc(CN(C)CC(=O)NC(=O)NCc2ccco2)c1	ERa SRC1 inh 57.5[fluorescence artefact?]
Cc1ccc(-c2cc3nc(-c4ccccc4)cc(N4CCC5(CC4)OCCO5)n3n2)cc1	ERa coact pot 283.7[fluorescence artefact?]
O=C(Nc1ccc2c(c1)OCO2)c1cccc2c1C(=O)N(Cc1cccnc1)C2	ERa SRC1 inh 77[fluorescence artefact?], ERb coact inh 61 (no result: HIV Rev-RRE inh, FAK blocker)
CCOc1ccc(Br)cc1C1C(C(=O)OC)=C(N)Oc2cc(N(C)C)ccc21 (stereo not given)	HIV Rev-RRE inh 38.4
Clc1ccc2nc(N3CCNCC3)nc(-c3ccccc3)c2c1	none
CCCN1CCN(CCCNC(=O)c2cc3c(=O)n(C)c4ccccc4c3n2C)CC1	none
O=C(Oc1ccc2c(c1)OCC2=O)c1ccccc1	ERb coact inh 55
CCOC(=O)c1cnn(-c2nc(SC)nc3sc4c(c23)CCC4)c1N	ERa SRC1 inh 75[fluorescence artefact?], ERb coact inh 60
COc1cc2c(=O)n(CC3CCCO3)c(=O)n(CC(=O)Nc3ccc(F)cc3F)c2cc1OC (stereo not given)	none (no result: HIV Rev-RRE inh, FAK blocker)
COc1cccc(OCC(=O)Nc2c(C(=O)Nc3ccc(OC)cc3OC)oc3ccccc23)c1	ERa SRC1 inh 72.9[fluorescence artefact?], ERa coact pot 219.8[fluorescence artefact?], ERb coact inh 50.1[fluorescence artefact?] (no result: HIV Rev-RRE inh, FAK blocker)
COc1ccc2cc3c(N)c(C(=O)NCc4ccco4)sc3nc2c1	ERa SRC1 inh 56.0[fluorescence artefact?]
CCOc1ccccc1/C=C(\C#N)C(N)=O	none (no result: ERa SRC1 inh, ERa coact pot, HIV Rev-RRE inh, FAK blocker, ERb coact inh)
COc1ccc(N(CC(=O)NCc2ccco2)S(C)(=O)=O)cc1OC	none
CCOc1cccc(C2C(C(=O)c3ccc(C)o3)=C(O)C(=O)N2c2nccs2)c1 (stereo not given)	HIV Rev-RRE inh 73.9
C/C(Cl)=C\Cn1c(N2CCCCCC2)nc2c1c(=O)n(C)c(=O)n2C	none
COc1cc2c(=O)n(CC3CCCO3)c(=O)n(CC(=O)Nc3cccc(Cl)c3)c2cc1OC (stereo not given)	Smad3 FoxH1 inh 83.2[fluorescence artefact?]
NC(=O)Cn1c(=O)n(Cc2ccco2)c(=O)c2c3c(sc21)CCCCC3	ERa SRC1 inh 91.2[fluorescence artefact?], ERb coact inh 90.3[fluorescence artefact?]
CCOC(=O)C(CCC(=O)O)(CCC(C)C)c1csc(N)n1 (stereo not given)	ERa coact pot active[fluorescence artefact?]
CCOC(=O)c1cnn(-c2nc(C)nc3sc4c(c23)CCC4)c1N	none (no result: HIV Rev-RRE inh, FAK blocker)
Cc1cc(C)nc(NN2C(=O)/C(=C/c3ccc(O)cc3)SC2=S)n1	HIV Rev-RRE inh 58.4 (no result: ERa SRC1 inh, ERa coact pot, Smad3 FoxH1 inh, ERb coact inh)
Cc1ccc(Sc2c(C)nn(C(=O)c3cccc(S(=O)(=O)N4CCOCC4)c3)c2C)cc1	ERa coact pot 236.7[fluorescence artefact?]
COC(=O)[C@H]1[C@@H]2C[C@H]3c4[nH]c5ccccc5c4CCN3C[C@H]2CC[C@@H]1O	none (no result: ERa SRC1 inh, ERa coact pot, HIV Rev-RRE inh, FAK blocker, ERb coact inh)
COc1cc2ccccc2c2c1CCCC2=O	none (no result: ERa SRC1 inh, ERa coact pot, Smad3 FoxH1 inh, ERb coact inh)
C=CCNC(=O)C1CC(=O)N(c2ccc(Br)cc2)C1 (stereo not given)	ERb coact inh 95.2[fluorescence artefact?]
CCOc1cc(OCC)cc(C(=O)O)c1	ERa SRC1 inh 98.9[fluorescence artefact?]
CCOC(=O)C1=C(CSc2nc(-c3ccccc3)ccc2C#N)OC(N)=C(C#N)C1c1cccnc1 (stereo not given)	HIV Rev-RRE inh 36.6
CCN(CC(=O)Nc1c(C(=O)OC)[nH]c2ccc(C)cc12)c1ccc2c(c1)OCO2	none
N=c1c(C(=O)NCc2ccccc2)cc2c(=O)n3ccccc3nc2n1Cc1ccco1	ERa SRC1 inh 71.1[fluorescence artefact?]
CN(C)c1ccc(NC(=O)c2cc3c(=O)n4ccccc4nc3n2C)cc1	ERa SRC1 inh 100.2[fluorescence artefact?], ERb coact inh 93.1[fluorescence artefact?]
COc1ccc(OC)c(/C=N/c2oc(-c3ccco3)c(-c3ccco3)c2C#N)c1	ERa SRC1 inh 62.1, ERb coact inh 72.7
CC(C)CCNC(=O)COc1ccc2c3c(c(=O)oc2c1)CCC3	ERa coact pot 352
CCc1nc2oc3cc(OC)ccc3c(=O)c2c(=O)n1-c1ccccc1	none
COC(=O)CCC(NC(=O)OCc1ccccc1)C(=O)NC(CC(C)C)C(=O)OC (stereo not given)	none
COc1ccc(N2C(=O)[C@@H]3[C@H](C2=O)[C@H]2c4ccccc4C=CN2[C@@H]3C(=O)Nc2ccccc2)cc1	HIV Rev-RRE inh 119[fluorescence artefact?]
CN(C)C(=O)c1ccccc1-c1ccccc1	ERa coact pot 240.9
COc1ccc2c(c1)c(=O)oc1cc(OCC(=O)NC3CCCCC3)ccc12	ERa SRC1 inh 71, ERb coact inh 72
Cc1cccc2cc3ccc4ccccc4c3cc12	none (no result: ERa SRC1 inh, ERa coact pot, HIV Rev-RRE inh, FAK blocker, ERb coact inh)
O=S(=O)(NCc1csc(-c2cccnc2)n1)c1cccs1	ERa SRC1 inh 71.2 (no result: HIV Rev-RRE inh, FAK blocker)
COc1ccc(-n2nnnc2SCC(=O)Nc2nnn(C)n2)cc1	none
CC1(C)[C@H]2CC[C@]1(C)[C@H](OC(=O)CSC#N)C2	none (no result: ERa SRC1 inh, ERa coact pot, HIV Rev-RRE inh, FAK blocker, ERb coact inh)
CC(C)(C)c1ccc(C(=O)Oc2ccc3c(c2)OCC3=O)cc1	none
CCNc1cc2oc(=O)c(CN3CCOCC3)c(C)c2cc1C	HIV Rev-RRE inh 79.2
CC(C)OC(=O)Cn1cnc2ccc(Br)cc2c1=O	none
CCN1C2=C(C(=O)CCC2)C(c2ccc(O)c(Br)c2)C2=C1CCCC2=O	ERa SRC1 inh 56.4[fluorescence artefact?], ERb coact inh 60.3
